Measured values gathered from unrelated publications.
Compare with care: the assays were run in different laboratories.
Target: Mitogen-activated protein kinase kinase kinase kinase 5 (MAP4K5, Homo sapiens, UniProt Q9Y4K4)

| Structure (SMILES) | observed | mode | method | cells | tested at | measurement | result |
| --- | --- | --- | --- | --- | --- | --- | --- |
| O=C(Nc1cnn(-c2csc(C(=O)NC3COC3)c2)c1)Nc1ccccc1Cl | enzyme activity | inhibitor | – | – | 5 µM | remaining activity | 99.1% |
| CC(C)(C)c1nc(-c2cccc(NS(=O)(=O)c3c(F)cccc3F)c2F)c(-c2ccnc(N)n2)s1 | enzyme activity | inhibitor | radiometric | – | 1 µM | remaining activity | 90% |
| Cc1ccc(C(=O)NCc2ccsc2)cc1C#Cc1cn(C(C)C)c2ncnc(N)c12 | enzyme activity | inhibitor | – | – | 1 µM | activity vs control | 7% |
| CO[C@@H](C)c1c(Nc2ccc([C@H](N(C)C(=O)C3CCS(=O)(=O)CC3)C(F)(F)F)cc2)cnc2cc(Cl)nn12 | cell-free assay | – | competition with immobilised ligand | – | 1 µM | remaining binding | 88% |
| CC(C)(O)[C@H]1CC[C@H](Nc2ccc3ncc(-c4cccc(C(F)(F)F)c4)n3n2)CC1 | enzyme activity | inhibitor | – | – | 1 µM | remaining activity | 83.2% |
| FC(F)(F)Oc1cccc(-c2cnc3ccc(-c4ccncc4)nn23)c1 | enzyme activity | inhibitor | radiometric | – | 5 µM | activity vs control | 74% |
| COc1ccc(COc2ccc(Cc3cnc(N)nc3N)cc2OC)cc1 | cell-free assay | – | – | – | 0.5 µM | remaining signal | 97.4% |
| COc1cc(Cl)c(C(=O)N[C@@H](CN[C@H]2CC[C@@H](N)CC2)Cc2ccc(C#N)cc2)cc1-c1ccc(CN[C@H](C)c2ccc(C)cc2)o1 | enzyme activity | inhibitor | – | – | 1 µM | remaining activity | 113% |
| COc1cc2ncnc(Nc3ccc(Oc4ccccc4)cc3C)c2cc1OC | enzyme activity | inhibitor | – | – | 1 µM | inhibition | 38% |
| COc1ccnn2ncc(-c3ccnc(N(C)C)n3)c12 | binding | – | – | – | 1 µM | remaining binding | 100% |
| Cc1cc(C)c(-n2ccn3nc(-c4cccnc4)cc23)cc1NC(=O)c1cc(C#N)cc(S(F)(F)(F)(F)F)c1 | cell-free assay | – | competition with immobilised ligand | – | 0.1 µM | remaining binding | 83.4% |
| CCN1CCN(Cc2ccc(NC(=O)c3ccc(C)c(Oc4ccnc5[nH]ccc45)c3)cc2C(F)(F)F)CC1 | target engagement in cells | inhibitor | chemoproteomics | A-375 | 0.5 µM | inhibition | -0.264% |
| COCCOc1nc(-c2ccc(Cl)nc2)nc2c1CN(C(=O)c1ncn3ccccc13)CC2 | cell-free assay | – | competition with immobilised ligand | – | 0.1 µM | remaining binding | 91% |
| Clc1ccc(Nc2nnc(Cc3ccncc3)c3ccccc23)cc1 | cell-free assay | – | – | – | 0.5 µM | remaining signal | 101% |
| CN1CC(Oc2cnc(C#N)cc2-c2ccn3nc(NC(=O)C4CC4)cc3c2)C1 | enzyme activity | inhibitor | – | – | 1 µM | inhibition | 4% |
| CNCc1ccccc1-c1csc([C@H](C)Nc2nc(C)nc3cc(OC)c(OC)cc23)c1 | cell-free assay | – | competition with immobilised ligand | – | 1 µM | remaining binding | 100% |
| COc1cc(/C=C/C(=O)CC(=O)/C=C/c2ccc(O)c(OC)c2)ccc1O | enzyme activity | inhibitor | – | – | 1 µM | activity vs control | 87% |
| N#CCCc1ccc2c(c1)-c1[nH]c3ccc([N+](=O)[O-])cc3c1CC(=O)N2 | cell-free assay | – | – | – | 0.5 µM | remaining signal | 7.61% |
| CCCOc1ccc([C@@H]2[C@@H](C(=O)O)[C@H](c3ccc4c(c3)OCO4)CN2CC(=O)Nc2c(CC)cccc2CC)cc1 | cell-free assay | – | competition with immobilised ligand | – | 1 µM | remaining binding | 95% |
